Assay outcomes: PubChem, Johns Hopkins Ion Channel Center
KCNQ1 pot = potentiators or activators of KCNQ1 channel, primary screen, cell-based, thallium flux, high-throughput. Potassium voltage-gated channel subfamily KQT member 1 (Homo sapiens), P51787. CHO-K1 KCNQ1, thallium flux FluxOR fluorescence; active compounds read high. B-score at 10 µM. actives 0.35% (n = 310,000). AID 2648, 2010;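 active = fluorescence ratio B-score, a plate-corrected score, at least three library SD, with initial intensity B-score within 5 SD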
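Assay system: CHO-K1 cells stably expressing KCNQ1; Medium: assay buffer with matched DMSO; Also added: K+/Tl+ depolarizing stimulus; Dosing: single dose; Timing: dye 90 min, compound 20 min, room temperature; Measured by: kinetic FluxOR thallium fluorescence, 10-s 1-Hz baseline, 110-s post-stimulus read; Read-out: peak-minus-minimum fluorescence over initial fluorescence, negative-control normalized, B-scored.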
KCNQ1 inh = inhibitors of human KCNQ1 channel, primary screen, cell-based, thallium flux, high-throughput | actives 1.3% (n = 310,000) | CHO-K1 KCNQ1, FluxOR thallium flux fluorescence; active compounds read high | Potassium voltage-gated channel subfamily KQT member 1 (Homo sapiens), P51787 | AID 2642, 2010 | B-score at 10 µM;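 active = compounds whose thallium flux B-score, printed positive for inhibition, exceeds three library SD while starting fluorescence stays within three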;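 note: channel opened by potassium depolarization with thallium stimulus after 20 min compound exposure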
KCNK3 block = human KCNK3 channel inhibitors, primary screen, CHO cells, FluxOR thallium flux, B-score | FluxOR fluorescence; active compounds read low | B-score at 10 µM | actives 0.84% (n = 340,000);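 active = B-score under library mean minus 4 SD, starting fluorescence ratio at most library mean plus 5 SD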;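 note: more negative B-score means stronger inhibition of thallium flux through KCNK3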
Target sequence (O14649 whole entry, looked up): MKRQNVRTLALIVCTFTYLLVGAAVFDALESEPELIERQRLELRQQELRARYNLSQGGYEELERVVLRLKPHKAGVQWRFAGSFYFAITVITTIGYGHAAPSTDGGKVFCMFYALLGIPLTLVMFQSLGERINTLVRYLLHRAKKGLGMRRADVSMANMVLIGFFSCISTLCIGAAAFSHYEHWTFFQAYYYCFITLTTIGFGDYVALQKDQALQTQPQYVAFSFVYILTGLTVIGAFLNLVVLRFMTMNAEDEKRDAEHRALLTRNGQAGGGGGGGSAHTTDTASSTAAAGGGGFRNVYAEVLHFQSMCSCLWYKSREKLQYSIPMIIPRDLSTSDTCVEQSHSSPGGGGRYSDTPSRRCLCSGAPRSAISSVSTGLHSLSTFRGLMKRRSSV
KCNK9 block = KCNK9 potassium channel inhibitors, primary screen, HEK293 cells, thallium flux; FluxOR thallium flux fluorescence; active compounds read low; B-score at 10 µM; actives 1.2% (n = 310,000); AID 488922, 2010;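 active = ratio B-score over 3 SD below the library mean, with starting fluorescence within 5 SD of its mean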;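 note: negative B-score means less thallium flux so channel inhibition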
Kir21 block = inhibitors of mouse Kir2.1 inward-rectifier potassium channel; Inward rectifier potassium channel 2 (Mus musculus), P35561; HEK293-Kir2.1, FluxOR thallium flux fluorescence; active compounds read low; B-score at 10 µM; actives 0.85% (n = 310,000); AID 1672, 2009;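 active = fluorescence ratio B-score at or below minus 3 SD of library scores, with starting-brightness B-score within 2 SD, cut at about -4.2 in these data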;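 note: channel flux triggered by added potassium and thallium sulfate stimulus; B-score of peak minus minimum fluorescence over baseline after thallium stimulus; more negative B-score means stronger Kir2.1 block with less thallium influx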
hERG rescue = hERG rescue from dofetilide block, primary screen, cell-based, CHO-hERG, FluxOR thallium flux, dofetilide IC70; actives 0.51% (n = 310,000); activation (rescue from dofetilide block), less the hit threshold, % at 10 µM; dofetilide IC70 present; AID 1511, 2009; Voltage-gated inwardly rectifying potassium channel KCNH2 (Homo sapiens), Q12809;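 active = activation above the mean of controls blocked by dofetilide plus 5 SD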;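 note: thallium influx through hERG after potassium depolarization seen as dye fluorescence rise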
KCNK9 inh conf = KCNK9 potassium channel inhibitors, confirmation, HEK293 cells, thallium flux, duplicate; shares compounds with KCNK9 block; FluxOR thallium flux fluorescence; inhibition, % at 10 µM; actives 43% (n = 4,900); AID 492992, 2010;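 active = thallium signal inhibited by more than 5 SD of the compound-free buffer control wells, on both duplicate plates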;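 note: 0% = assay buffer control wells without compound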
Kir2-1 spec = mouse Kir2.1 channel inhibition, confirmation, selectivity assay for KCNK9 modulator project, cell-based, HEK293, thallium flux; shares compounds with KCNK9 block; Kir2.1 cells, FluxOR thallium flux fluorescence; inhibition, % at 10 µM; actives 4% (n = 4,900); AID 492993, 2010;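 active = thallium signal drop more than 5 SD beyond the mean of the no-compound control wells, seen in both duplicate plates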;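 note: signal is fluorescence rise after thallium addition divided by baseline fluorescence; plate controls were assay buffer only for no effect and full block by chlorpromazine control for full effect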
HEK293 Tl ctr = thallium flux in non-induced HEK293 cells, confirmation, counter-screen for KCNK9 inhibitor project, cell-based, second counter screen, non-induced KCNK9-HEK293; FluxOR thallium flux; shares compounds with KCNK9 block; actives 40% (n = 4,900); AID 492997, 2010; inhibition, % at 10 µM;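 active = thallium signal drop beyond 5 SD of the untreated control mean, on both duplicate plates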;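 note: plate controls were buffer only IC0 wells for no effect and SID17386958 at its maximal inhibitory level for full effect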
KCNK3 confirm = retest of human KCNK3 channel inhibitors, confirmation, CHO cells, FluxOR thallium flux, triplicate; shares compounds with KCNK3 block; FluxOR fluorescence; 0% buffer, 100% carvedilol maximal block; ratio percent of control, % at 10 µM; actives 99% (n = 2,400); AID 651638, 2012;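 active = ratio percent of control, averaged over triplicates, above buffer control mean plus 5 SD, cut at about 64% in these data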;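 note: ratio is the fluorescence rise from min to max over baseline after thallium stimulus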
KCNK3 noninduced = thallium flux inhibition in non-induced cells, primary screen, counter-screen for KCNK3 inhibitor project, cell-based, non-induced KCNK3 line, FluxOR thallium, triplicate. actives 40% (n = 2,400). non-induced KCNK3 parental cells; active compounds read low. shares compounds with KCNK3 block. thallium flux ratio (lower = more inhibition) at 10 µM. AID 651747, 2012;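 active = thallium flux ratio, averaged over three wells, more than 5 SD below the buffer control mean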;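 note: host cells are CHO cells without KCNK3 induction; ratio is peak minus trough fluorescence over baseline then normalized to buffer controls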
Active calls of the source: *; i = inactive; · = not tested or not shown. In the library only some 3.7% were active in any assay of this set; here they are far more common.

SMILES | KCNQ1 pot | KCNQ1 inh | KCNK3 block | KCNK9 block | Kir21 block | hERG rescue | KCNK9 inh conf | Kir2-1 spec | HEK293 Tl ctr | KCNK3 confirm | KCNK3 noninduced
CCN(CC)C(=O)Oc1cc2c(-c3cc4cccc(OC)c4o3)cc(=O)oc2cc1C | i | i | -14* | -21* | 1.1 | -16 | 77%* | i | i | 101* | i
O=C1N=c2ccc(Br)cc2=C1c1sc(=S)n(NS(=O)(=O)c2ccccc2)c1O | i | i | i | i | -1.1 | -9 | i | i | i | · | ·
CCn1nc(C(=O)OC(C(=O)c2c[nH]c3ccccc23)c2ccccc2)c2ccccc2c1=O (stereo not drawn) | i | 8* | -9* | -11* | -0.02 | -20 | 32%* | i | i | 89* | i
CCn1c(C(=O)N2CCC(C(=O)NCCCSC3CCCCC3)CC2)cc2sccc21 | i | i | -9.3* | i | -0.15 | -21 | i | i | i | 92* | i
C[C@H](CO)N1C[C@H](C)[C@@H](CN(C)S(=O)(=O)c2ccc(F)cc2)Oc2c(NC(=O)Cc3ccccc3)cccc2C1=O | · | · | i | · | · | · | · | · | · | · | ·
NS(=O)(=O)c1ccc(CCNC(=O)c2ccc3c(=O)n4c(nc3c2)CCCCC4)cc1 | · | · | i | · | · | · | · | · | · | · | ·
CC(C)C(=O)N1CCN(c2ccccc2NC(=S)NC(=O)c2ccco2)CC1 | i | i | i | i | 0.7 | -4 | · | · | · | · | ·
COC(=O)COc1ccc(/C=N/NC(=O)CN(c2ccccc2OC)S(=O)(=O)c2ccccc2)cc1 | i | i | -16* | -13* | -0.07 | -22 | i | i | i | 116* | 0.14*
CC(NC(=O)C(=O)NCCN1CCN(C(=O)c2ccccc2Br)CC1)c1ccccc1 (stereo not drawn) | i | i | i | i | 0.04 | -4 | · | · | · | · | ·
Cc1ccccc1NC(=O)Cc1nc(COC(=O)c2cc([N+](=O)[O-])ccc2N)cs1 | i | i | i | i | 1.1 | -14 | · | · | · | · | ·
COc1ccccc1-n1c(-c2ccccc2)c[nH]c1=S | i | i | i | i | -0.71 | -12 | · | · | · | · | ·
CS(=O)(=O)N1CCc2cc(C(=O)N3CCN(c4ccccc4F)CC3)ccc21 | i | i | i | i | 0.07 | -12 | · | · | · | · | ·
COc1cccc(C(=O)CC(C#N)c2ccc(F)cc2)c1 (stereo not drawn) | i | i | i | i | 0.17 | -15 | · | · | · | · | ·
O=C(Oc1ccc(-c2ccccc2)cc1)c1ccco1 | · | · | i | · | · | · | · | · | · | · | ·
CCc1csc(CNC(=O)C2CCC(=O)N(Cc3cccc(F)c3)C2)n1 (stereo not drawn) | i | i | i | i | -1.7 | -8 | · | · | · | · | ·
c1coc(CN(Cc2ccco2)c2ncnc3c2oc2ccccc23)c1 | i | i | -12* | -18* | 0.05 | -9 | 70%* | i | i | 139* | 0.14*
CCc1cccc(NC(=S)N2CCC(c3ccccc3)C2)c1 (stereo not drawn) | i | i | i | i | -0.11 | -10 | i | i | i | · | ·
CCOC(=O)c1ccc(Oc2nc(SC)nc(N(C)C)n2)cc1 | i | i | -9.8* | -8.8* | 1.2 | -3 | 48%* | i | 42%* | 103* | i
C/C(=N\Nc1cc(C)nc(-c2ccccc2)n1)c1cccc([N+](=O)[O-])c1 | i | i | -9.7* | -11* | -0.05 | -5 | 50%* | i | 32%* | 103* | i
CC(C)CC(c1nnnn1Cc1cccs1)N1CCN(c2nc3ccccc3s2)CC1 (stereo not drawn) | i | i | -10* | -12* | -1.1 | -12 | 38%* | i | i | 129* | 0.12*
O=C/C(=C\Nc1ccccn1)c1nc2cc(Cl)ccc2o1 | i | i | i | -8.5* | -2.1 | -10 | 35%* | i | i | 114* | i
CCN(CC)S(=O)(=O)c1ccc(O)c(C(=O)OCC(=O)Nc2cc(C)c(C)cc2[N+](=O)[O-])c1 | i | i | i | -11* | -0.59 | -10 | 32%* | i | 26%* | · | ·
CC(C)S(=O)(=O)c1csc(NC(=O)Nc2cc(Cl)ccc2Cl)c1Cl | i | i | -11* | -8.2* | -0.15 | -8 | 54%* | i | 38%* | 139* | 0.14*
c1cncc(-c2nc(N3CCCCCC3)c3ccccc3n2)c1 | i | i | i | i | -0.18 | -31 | · | · | · | · | ·
COc1ccc(CCC(=O)N2CCCC(Nc3ccccc3)C2)cc1OC (stereo not drawn) | i | i | i | i | -0.46 | -7 | · | · | · | · | ·
O=C(N/N=C/c1c(O)ccc2ccccc12)c1cccc(C(F)(F)F)c1 | i | i | -11* | -9.3* | -2.4 | -9 | 61%* | 46%* | 61%* | 159* | 0.091*
O=S(=O)(c1cccs1)N1CCN(CCc2ccccc2)CC1 | i | i | i | i | 0.42 | -3 | · | · | · | · | ·
CC(Nc1nc(-c2ccccc2)nc2ccccc12)c1ccccc1 (stereo not drawn) | i | i | -11* | -8.9* | 0.45 | -20 | i | i | 36%* | 102* | i
COc1ccccc1OCC(=O)Nc1cccc(-c2nnc(-c3ccco3)o2)c1 | i | i | -10* | -8.6* | 0.72 | -25 | 31%* | i | i | 103* | i
Cc1ccc(CSc2ccc(S(=O)(=O)N3CCCC3)cn2)cc1 | · | · | i | · | · | · | · | · | · | · | ·
